Broadly, the IC50 is the concentration at which inhibition is half-maximal. For orientation: inhibition means the share of the control response that was lost under treatment.

Series [1] is described as follows: Antioxidant activity assessed as DPPH free radical scavenging activity incubated for 30 mins. The series is classed as functional. (DPPH is a stable violet radical that fades when it is reduced.)
Series [2] can be described thus: Antioxidant activity assessed as ABTS free radical scavenging activity by measuring trolox equivalents after 6 mins. The class given is functional. The essentials: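 ABTS radical scavenging, expressed as trolox equivalent: (mmol trolox)/(mmol tested compound).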
The target of series [3] is T1, Xanthine dehydrogenase/oxidase (Bos taurus, UniProt P80457). As to the kind of experiment: Inhibition of bovine milk xanthine oxidase pre-incubated for 30 mins followed by xanthine addition and measured every 30 secs for 5 mins by spectrophotometry.
Series [4] in a line: Antioxidant activity assessed as DPPH free radical scavenging activity incubated for 30 mins at 2000 uM. The series is classed as functional. The essentials:
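DPPH radical scavenging, given as percent inhibitory rate with test compound at 2000 µM.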

The subject of series [5] is Mus musculus. The series is described as follows: Anti-hyperuricemic activity in potassium oxonate-induced hyperuricemic Kun-Ming mouse assessed as serum uric acid level at 10 mg/kg/day, ig for 7 days and measured 1 hr post last dose (reference value: 5.89 +/- 0.36 mg/dl). The class given is functional.
Series [6] relates to Mus musculus. The series is described as follows: Anti-hyperuricemic activity in potassium oxonate-induced hyperuricemic Kun-Ming mouse assessed as xanthine oxidase activity per gram of protein at 10 mg/kg/day, ig for 7 days and measured 1 hr post last dose (reference value: 81.5 +/- 1.4 U/g protein). The class given is functional.
In series [7] the target is T1, Xanthine dehydrogenase/oxidase. The series is described as follows: Inhibition of bovine milk xanthine oxidase at 1000 uM pre-incubated for 30 mins followed by xanthine addition and measured every 30 secs for 5 mins by spectrophotometry. The settings on record: cattle. The essentials: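 XO inhibition tested up to 1000 µM, the highest concentration tested; compounds precipitate above this. IC50 values from three experiments, reported as mean ± SEM.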

Series [8] concerns Mus musculus. The series is described as follows: Anti-hyperuricemic activity in potassium oxonate-induced hyperuricemic Kun-Ming mouse assessed as serum uric acid level at 50 mg/kg/day, ig for 7 days and measured 1 hr post last dose (reference value: 5.89 +/- 0.36 mg/dl). The class given is functional.
In series [9] the test system is Mus musculus. As to the kind of experiment: Toxicity in Kun-Ming mouse assessed as induction of mortality at 5000 mg/kg, ig measured continuously for first 4 hrs and intermittently for next 24 hrs. The class given is organism-based. The settings on record: in vivo, po. The essentials:
(§1)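 Mice received a single 5,000 mg/kg dose. They were watched continuously for the first 4 h and intermittently over the next 24 h for abnormal behaviour and mortality. Water intake, food intake and body weight were tracked over the experimental period. The protocol was adapted from an earlier reported acute toxicity study.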

The subject of series [10] is Mus musculus. The series is described as follows: Toxicity in Kun-Ming mouse assessed as effect on food consumption at 5000 mg/kg, ig measured continuously for first 4 hrs and intermittently for next 24 hrs. The settings on record: in vivo, po. The class given is organism-based. The essentials:
as §1

Series [11] deals with Mus musculus. The series is described as follows: Anti-hyperuricemic activity in potassium oxonate-induced hyperuricemic Kun-Ming mouse assessed as xanthine oxidase activity per gram of protein at 50 mg/kg/day, ig for 7 days and measured 1 hr post last dose (reference value: 81.5 +/- 1.4 U/g protein). The class given is functional.
The subject of series [12] is Mus musculus. As to the kind of experiment: Anti-hyperuricemic activity in potassium oxonate-induced hyperuricemic Kun-Ming mouse assessed as reduction in serum uric acid level at 10 and 50 mg/kg/day, ig for 7 days and measured 1 hr post last dose. The class given is functional, organism-based.
Series [13] concerns the target T1, Xanthine dehydrogenase/oxidase. The series is described as follows: Mixed type inhibition of bovine milk xanthine oxidase pre-incubated for 30 mins followed by xanthine addition and measured every 30 secs for 5 mins by spectrophotometry based L-B plot analysis. The note with it: cattle. In short, it runs like this:
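Inhibition type from Michaelis–Menten kinetics. Initial XO velocity measured at increasing xanthine concentrations with inhibitor at 0, 25, 50 and 100 µM. Activity read as change in absorbance at 295 nm per unit time; mode assigned from overlaid Lineweaver–Burk reciprocal plots.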

The test system of series [14] is Mus musculus. As to the kind of experiment: Toxicity in Kun-Ming mouse assessed as induction of body weight reduction at 5000 mg/kg, ig measured continuously for first 4 hrs and intermittently for next 24 hrs. The series is classed as organism-based. The settings on record: in vivo, po. The essentials:
as §1

Series [15] has as its system Mus musculus. The series is described as follows: Toxicity in Kun-Ming mouse assessed as effect on water consumption at 5000 mg/kg, ig measured continuously for first 4 hrs and intermittently for next 24 hrs. The class given is organism-based. The settings on record: in vivo, po. The essentials:
as §1

Some results are limits rather than exact numbers.

T1 sequence (P80457 whole entry): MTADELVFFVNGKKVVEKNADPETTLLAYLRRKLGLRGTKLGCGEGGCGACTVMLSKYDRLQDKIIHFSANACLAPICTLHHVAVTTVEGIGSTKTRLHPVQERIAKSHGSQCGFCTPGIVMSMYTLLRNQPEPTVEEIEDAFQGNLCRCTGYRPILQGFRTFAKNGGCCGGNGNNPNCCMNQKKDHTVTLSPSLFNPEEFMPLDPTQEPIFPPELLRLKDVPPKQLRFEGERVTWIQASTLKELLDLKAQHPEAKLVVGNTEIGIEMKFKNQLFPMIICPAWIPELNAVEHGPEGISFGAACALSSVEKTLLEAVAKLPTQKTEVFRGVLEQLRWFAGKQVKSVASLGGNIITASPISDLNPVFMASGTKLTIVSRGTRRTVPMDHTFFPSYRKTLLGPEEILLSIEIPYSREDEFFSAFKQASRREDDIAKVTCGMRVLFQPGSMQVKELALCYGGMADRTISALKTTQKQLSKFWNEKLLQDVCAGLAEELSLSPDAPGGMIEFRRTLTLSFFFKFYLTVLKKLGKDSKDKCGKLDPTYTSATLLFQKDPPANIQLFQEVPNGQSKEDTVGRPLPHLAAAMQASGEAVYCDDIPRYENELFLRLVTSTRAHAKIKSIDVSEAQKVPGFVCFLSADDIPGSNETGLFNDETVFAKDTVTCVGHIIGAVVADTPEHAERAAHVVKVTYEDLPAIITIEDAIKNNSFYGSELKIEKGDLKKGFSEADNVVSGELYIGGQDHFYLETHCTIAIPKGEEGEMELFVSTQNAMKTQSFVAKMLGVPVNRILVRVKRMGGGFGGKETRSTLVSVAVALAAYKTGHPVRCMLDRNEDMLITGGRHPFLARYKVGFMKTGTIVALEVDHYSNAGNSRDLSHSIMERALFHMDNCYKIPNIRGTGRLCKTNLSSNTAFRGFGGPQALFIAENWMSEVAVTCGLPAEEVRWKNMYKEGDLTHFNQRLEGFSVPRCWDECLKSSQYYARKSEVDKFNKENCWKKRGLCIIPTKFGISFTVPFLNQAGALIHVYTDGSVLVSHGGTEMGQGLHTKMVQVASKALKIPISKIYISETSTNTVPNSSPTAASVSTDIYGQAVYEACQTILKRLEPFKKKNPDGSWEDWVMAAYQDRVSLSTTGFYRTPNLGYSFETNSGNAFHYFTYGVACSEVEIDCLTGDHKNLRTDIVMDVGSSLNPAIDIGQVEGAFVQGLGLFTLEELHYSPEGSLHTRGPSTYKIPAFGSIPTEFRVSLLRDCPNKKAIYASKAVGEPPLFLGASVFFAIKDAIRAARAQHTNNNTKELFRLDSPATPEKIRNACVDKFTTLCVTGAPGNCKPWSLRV

For `Oc1ccc(/C=C/c2cc(O)cc(O)c2)cc1` [RESVERATROL], the half-inhibitory concentration (IC50) in series [1] came out at 95.1 µM. In addition, the Activity (mmolequiv/mmol) in series [2] amounted to 0.65.

In [3], `O=C(/C=C/c1ccccc1O)c1ccccc1` had an IC50 of 145 µM. Moreover, the inhibition in [4] was 10.8%. The Activity (mmolequiv/mmol) in series [2] is < 0.1.

As for `Oc1ncnc2[nH]ncc12` [ALLOPURINOL], the Activity in [5] stood at 4.14 mg/dL; in series [6] it was 50.9 U/g protein. Also, the inhibition in [4] was found to be 20.5%. Also, the Activity (mmolequiv/mmol) in series [2] is < 0.1.

The molecule `O=C(/C=C/c1ccc(O)cc1)c1ccc(O)cc1` [4,4'-DIHYDROXYCHALCONE] displayed an IC50 in series [3] of 117 µM. Moreover, the inhibition in [4] was determined as 35.9%. Besides, the Activity (mmolequiv/mmol) in [2] turned out to be 0.43.

Take `O=C(/C=C/c1ccccc1)c1ccccc1O` [2'-HYDROXYCHALCONE]: in series [3], the half-maximal inhibitory concentration (IC50) came out at 71.3 µM. In series [4], the inhibition stood at 13.5%. For the same molecule, the Activity (mmolequiv/mmol) in series [2] was < 0.1.

For the molecule `O=C(/C=C/c1ccc(O)cc1O)c1ccccc1`, the inhibition in [4] was 10.8%. The “inhibition (INH)” value in [7] is listed as “Not Active”. In series [2], the Activity (mmolequiv/mmol) is < 0.1.

For `O=C(/C=C/c1cccc(O)c1)c1ccccc1` [3-HYDROXY CHALCONE], half-maximal inhibition in series [3] (IC50) required 228 µM. Also, the inhibition in series [4] amounted to 11.3%. Further, the Activity (mmolequiv/mmol) in [2] is < 0.1.

The molecule `O=C(/C=C/c1ccc(O)cc1)c1ccccc1O` returned a half-maximal inhibitory concentration (IC50) in series [3] of 79.4 µM. In series [4], the inhibition is 23.1%. For the same molecule, the Activity (mmolequiv/mmol) in series [2] came to 0.24.

With `O=C(/C=C/c1cccc(O)c1)c1cccc(O)c1`, in [3], the IC50 worked out at 88.3 µM. Further, the inhibition in series [4] is 24.3%. In addition, in [2], the Activity (mmolequiv/mmol) was found to be 0.18.

`O=C(/C=C/c1ccccc1O)c1ccc(O)cc1O`: the Activity in series [8] was 4.5 mg/dL; in series [5] it was 5.21 mg/dL; in series [9], “Non-Toxic”; in [10] it was “Non-Toxic”; in series [11] it was 64.1 U/g protein; in [12], “Dose-dependent effect”. The Activity result was “Non-Toxic” in series [14], 73.2 U/g protein in [6] and “Non-Toxic” in series [15]. Also, the 50% inhibitory concentration (IC50) in [1] came to 128 µM; in series [3], 56.8 µM. The “inhibition (INH)” value in series [13] was “Active”. Moreover, the Activity (mmolequiv/mmol) in series [2] worked out at 0.87.

As to `O=C(/C=C/c1ccc(O)cc1)c1ccc(O)cc1O` [ISOLIQUIRITIGENIN], the Activity in series [8] is 4.45 mg/dL; in series [5] it was 5.14 mg/dL; in series [9] it was “Non-Toxic”; in [10], “Non-Toxic”; in series [11] it was 62 U/g protein; in [14], “Non-Toxic”. Further, the Activity was 70.5 U/g protein in series [6] and “Non-Toxic” in [15]. For the same molecule, the IC50 in series [1] was 287 µM; in [3], 47.3 µM. Also, in series [2], the Activity (mmolequiv/mmol) came to 0.51.

`O=C(/C=C/c1cccc(O)c1)c1ccc(O)cc1O` showed an IC50 in [3] of 108 µM. In addition, the inhibition in series [4] came out at 38.6%. In addition, the Activity (mmolequiv/mmol) in [2] worked out at 0.45.

On to `O=C(/C=C/c1ccccc1)c1ccc(O)cc1` [4'-HYDROXYCHALCONE], for which the inhibition in [4] came to 12.5%. The “inhibition (INH)” value in [7] is recorded as “Not Active”. Besides, the Activity (mmolequiv/mmol) in series [2] was < 0.1.

Consider `O=C(/C=C/c1ccc(O)cc1)c1cccc(O)c1`, for which the 50% inhibitory concentration (IC50) in series [3] turned out to be 133 µM. In [4], the inhibition amounted to 19.7%. Also, the Activity (mmolequiv/mmol) in [2] is 0.16.

`O=C(/C=C/c1ccccc1)c1ccccc1` [CHALCONE]: in series [4], the inhibition was determined as 18.4%. For the same molecule, the “inhibition (INH)” value in [7] is “Not Active”. In series [2], the Activity (mmolequiv/mmol) was < 0.1.

As to `O=C(/C=C/c1cccc(O)c1)c1ccccc1O`, the IC50 in series [1] stood at 108 µM; in series [3], 91.8 µM. In addition, in series [2], the Activity (mmolequiv/mmol) was determined as 0.93.

In turn, `O=C(/C=C/c1ccc(O)cc1)c1ccccc1` [4-HYDROXYCHALCONE] displayed an IC50 in series [3] of 159 µM. Besides, the inhibition in series [4] amounted to 25.7%. For the same molecule, in [2], the Activity (mmolequiv/mmol) was < 0.1.

`O=C(/C=C/c1ccccc1O)c1ccccc1O` gave an IC50 in series [3] of 87.4 µM. In addition, the inhibition in series [4] was determined as 28%. The Activity (mmolequiv/mmol) in [2] is 0.17.

`O=C(/C=C/c1ccccc1)c1cccc(O)c1` came in with an IC50 in series [3] of 165 µM. In addition, in series [4], the inhibition turned out to be 11.7%. In addition, in [2], the Activity (mmolequiv/mmol) is < 0.1.

With `O=C(/C=C/c1ccccc1)c1ccc(O)cc1O` [2',4'-DIHYDROXYCHALCONE], the values for the 50% inhibitory concentration (IC50) in series [1] and in [3] were 197 µM and 107 µM, respectively. Also, in series [2], the Activity (mmolequiv/mmol) is 0.38.

The values are drawn from ChEMBL document CHEMBL4043097, “Synthesis and evaluation of hydroxychalcones as multifunctional non-purine xanthine oxidase inhibitors for the treatment of hyperuricemia” (Bioorg Med Chem Lett, 2017).
